NPY-Y1 PAM-ag: potentiates or activates human NPY-Y1 receptor; NPY-Y1 expressing cells, potentiator/agonist activation; P25929; activation, % at 3.6 µM; 0.37% of 220,000 active; in the data active = activation above about 33%, passing the limit was not always enough;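 also: cells stimulated with NPY at EC10 then isoproterenol at EC100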
NPY-Y1 antag: antagonists of human neuropeptide Y receptor Y1; HEK293-CNG Y1 cells, membrane potential fluorescence; NPY at EC95, then isoproterenol; AID 1040; P25929; 1% of 200,000 active; inhibition, % at 3.6 µM;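 active = inhibition above the campaign mean inhibition of all tested compounds plus 3 SD, cut at about 20% in these data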
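Assay system: HEK293 Y1/CNG channel cell line; Doses: single compound dose of 3.6 µM, 0.4% DMSO; Timing: dye 3 h, compound 60 min room temperature, stimulation 45 min; Technique: Membrane-potential fluorescent dye readout; Measure: % inhibition of NPY effect.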
NPY Y2 blocker: antagonists of human neuropeptide Y receptor Y2; P49146; NPY-Y2 expressing cells, antagonist mode; inhibition, % at 2.7 µM; AID 793; 0.99% of 140,000 active
Target sequence (P49146 whole entry, looked up): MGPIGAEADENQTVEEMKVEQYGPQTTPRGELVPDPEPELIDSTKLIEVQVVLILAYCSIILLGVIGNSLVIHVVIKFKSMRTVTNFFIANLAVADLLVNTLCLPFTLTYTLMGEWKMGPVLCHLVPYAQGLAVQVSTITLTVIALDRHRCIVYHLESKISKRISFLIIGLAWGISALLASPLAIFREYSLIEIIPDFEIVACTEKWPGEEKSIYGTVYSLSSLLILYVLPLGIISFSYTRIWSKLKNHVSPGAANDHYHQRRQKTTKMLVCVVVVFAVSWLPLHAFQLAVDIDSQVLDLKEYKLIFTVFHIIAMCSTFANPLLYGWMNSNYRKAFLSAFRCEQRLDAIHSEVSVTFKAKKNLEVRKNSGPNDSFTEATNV
NPY-Y2 PAM-ag: human NPY-Y2 potentiation or agonism, primary screen | activation, % at 3.6 µM | cells expressing NPY-Y2, potentiator/agonist read-out | P49146 | AID 1359 | 0.45% of 220,000 active; in the data active = activation above about 27%;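 also: cells stimulated with NPY near EC25 plus isoproterenol at EC100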
NPY-Y1 ant conf: confirmation of human neuropeptide Y receptor Y1 antagonists. shares compounds with NPY-Y1 antag. HEK293-CNG NPY-Y1, membrane potential fluorescence, cAMP; NPY challenge against isoproterenol-raised cAMP. inhibition, % at 3.6 µM. 21% of 1,200 active. AID 1254; in the data active = inhibition above about 20%
NPY2 antag ctr: counter-screen for NPY-Y1 antagonists: human NPY-Y2 antagonism. shares compounds with NPY-Y1 antag. HEK293 NPY-Y2 CNG membrane potential fluorescence; cells given NPY, then isoproterenol. inhibition, % at 3.6 µM. 28% of 1,200 active
A number is an active result; . = inactive; / = no result given. Sampled rows, rich in hits. Any-hit rate of the full collection: about 1.8%. Rule as the data show it, unless noted: active = inhibition above about 17%; inactive = the rest.

SMILES	NPY-Y1 PAM-ag	NPY-Y1 antag	NPY Y2 blocker	NPY-Y2 PAM-ag	NPY-Y1 ant conf	NPY2 antag ctr
COC(=O)[C@@]1(Cc2ccc(F)cc2)[C@H]2c3cc(C(=O)N4CCCC4)n(Cc4ccc(C(F)(F)F)nc4)c3C[C@H]2CN1C(=O)c1ccccc1	.	28.0	.	.	27.7	.
Cc1ccccc1-c1nnn(CC(=O)NCc2ccc3c(c2)OCO3)n1	.	22	.	.	.	.
Cc1ccc(-n2cc(CNCCc3cscn3)c(-c3ccc(F)cc3)n2)cc1	.	.	/	.	/	/
CC(C)(C)n1nnnc1C(c1ccc(C(F)(F)F)cc1)N(Cc1ccccc1)Cc1ccco1 (stereo unspecified)	.	47	.	.	29	.
Cc1ccc(OCC(=O)Nc2ccccc2-c2ccccc2)cc1	.	.	.	.	/	/
O=C(NC1CCCC1)C(c1ccccc1F)N(C(=O)Cc1cccs1)c1ccc2c(c1)OCCO2 (stereo unspecified)	.	20.5	.	.	.	.
COC(=O)C1=C(N)OC2=C(C(=O)CCC2)C1c1ccccc1OC (stereo unspecified)	.	/	/	.	/	/
Cc1ccccc1N1CCN(c2ncnc3c2cnn3Cc2ccc(Cl)cc2)CC1	.	29.3	.	.	.	17.3
COC(=O)c1ccc(C(C(=O)NC2CCCCC2)N(CCc2ccccc2)C(=O)Cc2cccs2)cc1 (stereo unspecified)	.	.	.	.	/	/
Cc1cc2cc(C)c(NCCNC(=O)c3ccccc3F)nc2cc1C	.	31.9	/	.	.	29.4
O=S(=O)(c1cnc(Cl)c(Cl)c1)N1CCCc2ccccc21	.	.	.	.	/	/
COc1ccc(N2CCN(C(c3cccc(OC)c3OC)c3nnnn3C3CCCC3)CC2)cc1 (stereo unspecified)	.	23.5	.	.	21.7	.
CCOC(=O)c1cc(OCC(=O)NC(C)C(C)C)cc(C(=O)OCC)c1 (stereo unspecified)	.	.	.	.	/	/
COc1ccccc1C(=O)Nc1ccon1	.	.	.	.	/	/
COc1ccc(-c2nnc(SCc3ccccc3)n2N)cc1	.	.	.	.	/	/
Cc1[nH]nc2c1C(c1ccc(-c3ccccc3C#N)o1)C(C#N)=C(N)O2 (stereo unspecified)	.	.	.	.	/	/
COC(=O)c1[nH]c2cccc(OC)c2c1NC(=O)C(C)N1CCC(C)CC1 (stereo unspecified)	.	.	.	.	/	/
Cc1ccc(C(C)C)c(OCc2nc(-c3nonc3N)no2)c1	.	.	.	.	/	/
CC(C)CC(c1nnnn1C1CCCC1)N1CCN(c2ccccc2F)CC1 (stereo unspecified)	.	27.1	.	.	24.4	.
Cc1ccc(C(C)C)c(OCc2nn(CC(=O)c3ccc(OC(F)F)cc3)c3[n+]2CCCCC3)c1	.	31	/	.	.	.
CC(Nc1cccc2ccccc12)C(=O)N/N=C/c1ccc([N+](=O)[O-])cc1 (stereo unspecified)	.	.	.	.	/	/
O=C(Nc1ncc(Cc2ccc(SC(F)F)cc2)s1)c1ccccc1	.	21	.	.	.	.
CC(NC(=O)COC(=O)CCNC(=O)c1ccco1)C12CC3CC(CC(C3)C1)C2 (stereo unspecified)	.	20.3	.	.	22.1	27.1
Cc1cccc(C(C)(C)C)c1OCCCCN1CCCC1	.	21	.	.	.	.
COc1ccc(-c2nnc(SCc3ccccc3F)o2)cc1	.	22.0	.	.	.	.
SMILES	NPY-Y1 PAM-ag	NPY-Y1 antag	NPY Y2 blocker	NPY-Y2 PAM-ag	NPY-Y1 ant conf	NPY2 antag ctr
COC(=O)C1SCC2C(=O)N(Cc3ccc(Cl)cc3)CC(=O)N21 (stereo unspecified)	.	.	/	.	/	/
Cc1c(NC(=O)/C(C#N)=C/c2ccc(-c3cccc(Cl)c3)o2)c(=O)n(-c2ccccc2)n1C	.	26	.	.	.	.
CC12COC3(C(=O)Nc4ccc5ccccc5c4)CC1CCC32C (stereo unspecified)	.	23	/	.	.	24
Cc1nc(Nc2ccc(O)cc2)c2c3c(sc2n1)CCCC3	.	/	/	.	/	/
CN(C)C(=O)C1C2NC(=S)N(c3ccccc3)C1(C)Oc1ccccc12 (stereo unspecified)	.	.	/	.	/	/
O=C(CSc1ncn[nH]1)Nc1ccc(OCc2ccccc2)cc1	.	.	/	.	/	/
CCN(CC(O)COc1ccc(OCC(O)CN(CC)C2CCCCC2)cc1)C1CCCCC1 (stereo unspecified)	.	22	.	.	.	32
CCN(Cc1ccccc1)C(c1ccc(C)cc1)c1nnnn1C(C)(C)CC (stereo unspecified)	.	.	.	.	/	/
COc1ccc(CCN2C(=O)C(O)=C(C(=O)c3ccco3)C2c2cccs2)cc1OC (stereo unspecified)	.	22.6	.	.	.	.
Cc1ccc(-n2nc(C)c3c2OC(N)=C(C#N)C3c2ccncc2)cc1 (stereo unspecified)	.	23.5	.	.	.	.
CCOC(=O)CSc1nc(-c2ccccc2)nc2ccc(F)cc12	.	23.2	.	.	.	.
CCc1ccc(S(=O)(=O)c2n[nH]n3c2nc(=O)c2ccccc23)cc1	.	24	.	.	.	.
O=C(Nc1ccc(N2CCCC2)cc1)C(c1ccccc1)c1ccccc1	.	.	.	.	/	/
O=C(CN1CCN(C2CCCCC2)CC1)Nc1ccccc1-c1ccccc1	.	21	.	.	.	.
COC(=O)c1ccc(NC(=O)c2ccc(CN3CCOCC3)cc2)cc1	.	.	.	.	/	/
CNCC(C)COc1ccccc1OCc1ccccc1 (stereo unspecified)	.	21.6	.	.	.	.
O=C(C1CCN(Cc2ccc(F)cc2)CC1)N(CCO)Cc1ccccc1	.	.	.	.	/	/
CCCCCCCCCC[n+]1cccc2c3ccccc3ccc21	.	50	/	.	48	37
CNC(=O)COC(=O)c1c2c(nc3ccccc13)CCC2	.	/	/	.	/	/
CN(C)CCNC(=O)c1sc2cccc(F)c2c1Cl	.	33.1	/	.	.	.
CCN(CC)S(=O)(=O)c1cccc(-c2nnc(SCCOc3ccccc3)o2)c1	.	24	.	.	.	.
CCNc1ccc(S(=O)(=O)N(C)C)cc1NCC(=O)Nc1ccccc1Br	.	.	/	.	/	/
COc1ccc(-c2nnc(CSc3nc4ccccc4c(=O)n3CC(C)C)o2)cc1OC	.	26	28	.	/	/
Cc1ccc(-n2cc(CN3CCN(Cc4nccn4C)CC3)c(-c3ccc(F)cc3)n2)cc1	.	31.0	/	.	.	18.7
CC(C)CCn1c(Oc2ccccc2Cl)nc2c1c(=O)n(C)c(=O)n2C	.	35.7	.	.	.	.
N#Cc1c(-c2cccs2)cc(-c2cccs2)[nH]c1=O	.	/	/	.	/	/
CCc1nc(N[C@H](C(=O)O)C(C)C)c2oc3ccccc3c2n1	.	/	/	.	/	/
Cc1ccc(NC2=NCC(=O)N2Cc2ccccc2)c(C)c1	.	.	.	.	/	/
CCC1(C)Cc2ccccc2-c2[nH][nH]c(=O)c21 (stereo unspecified)	.	55	/	.	.	.

Bioassay records deposited in PubChem by The Scripps Research Institute Molecular Screening Center.
